The values that follow come from ChEMBL document CHEMBL4834403, “Design and Synthesis of Novel Epigenetic Inhibitors Targeting Histone Deacetylases, DNA Methyltransferase 1, and Lysine Methyltransferase G9a with In Vivo Efficacy in Multiple Myeloma” (J Med Chem, 2021).

In data set [1] the test system is MM1.S. Kind of data set: Induction of DNA hypomethylation in human MM1.S cells assessed as CPG hypomethylation at position 3 at 2 uM measured after 5 days relative to control. Format: cell-based. The settings on record: time 5.0 day. Put shortly: (§1)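 MM1.S cells dosed every day for 5 days at 2 μM or 10 nM. DNA methylation at CpGs of the POU4F2 promoter read by pyrosequencing; run in duplicate.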

In data set [2] the target is T1, Histone-lysine N-methyltransferase EHMT2 (Homo sapiens) (UniProt Q96KQ7).
T1 sequence (whole entry): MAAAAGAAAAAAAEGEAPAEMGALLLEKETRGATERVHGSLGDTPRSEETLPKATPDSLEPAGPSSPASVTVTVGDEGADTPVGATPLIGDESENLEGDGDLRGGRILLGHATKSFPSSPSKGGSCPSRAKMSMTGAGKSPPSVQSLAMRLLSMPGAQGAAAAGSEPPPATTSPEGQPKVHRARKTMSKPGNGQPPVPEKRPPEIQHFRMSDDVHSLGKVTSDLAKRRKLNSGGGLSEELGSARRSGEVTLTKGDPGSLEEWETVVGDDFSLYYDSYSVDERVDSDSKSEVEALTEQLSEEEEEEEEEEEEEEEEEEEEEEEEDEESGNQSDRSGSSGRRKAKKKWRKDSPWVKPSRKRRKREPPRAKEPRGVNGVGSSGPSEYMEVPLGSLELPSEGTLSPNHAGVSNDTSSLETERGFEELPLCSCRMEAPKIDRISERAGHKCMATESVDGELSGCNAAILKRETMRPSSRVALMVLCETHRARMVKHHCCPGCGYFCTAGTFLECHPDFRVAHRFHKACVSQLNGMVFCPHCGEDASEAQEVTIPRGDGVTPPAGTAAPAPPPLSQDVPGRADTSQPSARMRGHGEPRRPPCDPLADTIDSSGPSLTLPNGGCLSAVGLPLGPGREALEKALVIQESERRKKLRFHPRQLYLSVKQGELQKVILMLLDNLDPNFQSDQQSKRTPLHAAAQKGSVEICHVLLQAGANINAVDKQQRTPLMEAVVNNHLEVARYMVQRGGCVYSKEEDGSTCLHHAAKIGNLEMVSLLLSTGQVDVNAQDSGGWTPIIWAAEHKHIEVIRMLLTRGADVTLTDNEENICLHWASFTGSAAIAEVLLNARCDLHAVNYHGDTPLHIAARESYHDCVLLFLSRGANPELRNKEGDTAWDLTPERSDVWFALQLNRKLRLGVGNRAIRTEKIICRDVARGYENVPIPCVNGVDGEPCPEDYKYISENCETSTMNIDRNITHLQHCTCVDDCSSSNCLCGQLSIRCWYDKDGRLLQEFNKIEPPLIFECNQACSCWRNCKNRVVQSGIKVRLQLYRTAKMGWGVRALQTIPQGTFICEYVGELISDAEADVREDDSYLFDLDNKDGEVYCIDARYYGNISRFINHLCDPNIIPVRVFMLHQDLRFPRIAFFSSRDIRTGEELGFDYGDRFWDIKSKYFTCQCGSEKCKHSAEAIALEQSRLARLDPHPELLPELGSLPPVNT
Put plainly: Inhibition of G9A in human MM1.S cells assessed as decrease in H3K9Me2 levels > 1 uM after 48 hrs by Western blot analysis. To be noted: dose microM >1, time 48.0 hrs. It counts as cell-based. Put shortly: (§2)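 MM1.S cells exposed 48 h across a concentration range. Global H3K9Ac and H3K9me2 read by Western blot; run in duplicate.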

The target of data set [3] is Histone deacetylase (Homo sapiens) (UniProt Q13547+O15379+Q9UBN7+Q92769+Q9UQL6+Q8WUI4+Q9BY41+Q96DB2+P56524+Q9UKV0+Q969S8). Put plainly: Inhibition of HDAC in human MM1.S cells assessed as increase in H3K9Ac at > 1 uM after 48 hrs by Western blot analysis. It counts as cell-based. The settings on record: dose microM >1, time 48.0 hrs. Put shortly:
as §2

Data set [4] can be described thus: Toxicity in mouse assessed as mouse death at 10 mg/kg, ip after 10 mins. Format: organism-based. To be noted: in vivo. The essentials:
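Observation made during a preliminary pharmacokinetic study with i.p. dosing, n = 5 mice per dose level, with blood extraction after administration.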

The target of a further data set is CYP2C19 (Homo sapiens, UniProt P33261). Put plainly: Inhibition of CYP2C19 in human liver microsomes at 10 uM incubated for 10 mins in presence of NADPH by LC-MS/MS analysis relative to control. It counts as ADME.
Sequence of CYP2C19 (P33261 whole entry): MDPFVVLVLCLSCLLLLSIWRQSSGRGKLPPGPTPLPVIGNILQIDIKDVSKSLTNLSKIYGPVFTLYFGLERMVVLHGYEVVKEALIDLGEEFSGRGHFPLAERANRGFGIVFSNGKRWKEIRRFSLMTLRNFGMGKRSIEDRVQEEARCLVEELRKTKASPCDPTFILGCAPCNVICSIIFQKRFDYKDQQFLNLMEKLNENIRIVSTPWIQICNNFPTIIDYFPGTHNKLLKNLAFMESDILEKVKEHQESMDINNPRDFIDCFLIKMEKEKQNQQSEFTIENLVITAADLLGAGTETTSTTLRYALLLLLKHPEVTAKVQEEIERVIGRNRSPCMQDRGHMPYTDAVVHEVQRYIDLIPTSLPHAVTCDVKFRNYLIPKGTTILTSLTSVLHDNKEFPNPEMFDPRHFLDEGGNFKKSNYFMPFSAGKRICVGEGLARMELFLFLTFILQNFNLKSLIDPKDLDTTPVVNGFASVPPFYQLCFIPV
Data set [5] has as its target T1, Histone-lysine N-methyltransferase EHMT2 (Homo sapiens). Put plainly: Inhibition of G9A in human MM1.S cells assessed as decrease in H3K9Me2 levels up to 1000 nM after 48 hrs by Western blot analysis. It counts as cell-based. The settings on record: dose nM <=1000, time 48.0 hrs. Put shortly: as §2
Data set [6] is described as follows: Kinetic solubility of the compound. It counts as physicochemical. The settings on record: read-out: Kinetic_solubility.
The test system of data set [7] is MM1.S. Put plainly: Induction of DNA hypomethylation in human MM1.S cells assessed as CPG hypomethylation at position 4 at 10 nM measured after 5 days relative to control. The settings on record: time 5.0 day. It counts as cell-based. The essentials: as §1

The source made the active and inactive calls. The rule behind the calls is not given here.

Regarding `COc1cc2c(NCC3CCN(c4ncc(C(=O)NO)cn4)CC3)cc(-c3ccc(C)o3)nc2cc1OCCCN1CCCC1`, the Activity was 15% with MM1.S [1] and “Toxic” in data set [4]. In addition, the inhibition entry in data set [2] and in data set [3] was “Active” in each case.

As for `COc1cc2nc(-c3ccc(C)o3)cc(NCC3CCN(c4ncc(C(=O)NO)cn4)CC3)c2cc1OC`, the inhibition at 10 min, 10 µM at CYP2C19 was 5.6%. The inhibition entry in data set [5] was “inactive”. Besides, in data set [6], the solubility kinetic is below 0.987 µg/mL. Moreover, in the data set on MM1.S [7], the Activity was determined as 10%.

What is called inhibition is the share of the control response that was lost under treatment.
